# Reference: ChEMBL document CHEMBL3046326, “Screening of dialkoxybenzenes and disubstituted cyclopentene derivatives against the cabbage looper, Trichoplusia ni, for the discovery of new feeding and oviposition deterrents” (J Agric Food Chem, 2007)
# Tests used:
# [1] = test system: Trichoplusia ni; assay: Toxicity against third-instar larval stage of Trichoplusia ni (cabbage looper) assessed as mortality at 0.25% measured after 24 hr by contact toxicity bioassay; type: functional
# Procedure, shortened: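 Third-instar larvae were sprayed directly with test solution at 0.25% in filter-paper-lined Petri dishes. They were then moved to dishes holding a small piece of artificial diet. Mortality was scored 24 h after spraying. The test applied only to compounds giving >50% feeding deterrence at 50 µg/cm².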
# [2] = test system: Trichoplusia ni; assay: Oviposition deterrent activity against adult female Trichoplusia ni (cabbage looper) moths introduced along with male moths into oviposition cage containing compound pretreated cabbage leaves assessed as eggs laying on the leaf disks at 0.25% after 48 hr by oviposition choice bioassay; type: functional
# Procedure, shortened: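 Choice test with moths from larvae reared on normal diet from neonate to pupation. Pupae were sexed and held separately until emergence. Cabbage leaves were treated with test substance at 0.25% or left as control, and eggs per leaf were counted after 48 h. ODI = [(C − T)/(C + T)] × 100 from egg numbers on control and treated leaves.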
# [3] = test system: Trichoplusia ni; assay: Feeding deterrent activity against freshly molted third-instar larval stage of Trichoplusia ni (cabbage looper), Trichoplusia ni at 50 ug/cm'2 after 3 to 5 hr by leaf disk choice bioassay; type: functional
# Procedure, shortened: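 Leaf disk choice with freshly molted third instar larvae starved 4–5 h. One disk was painted on each side with 10 µL solution giving 50 µg/cm², the other with carrier solvent. Twenty-five larvae per treatment, stopped at ~50% control disk consumption (3–5 h). Deterrence = [(C − T)/(C + T)] × 100 from consumed areas; mean ± SE, Tukey's test p < 0.05.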
# [4] = test system: Trichoplusia ni; assay: Feeding deterrent activity against freshly molted third-instar larval stage of Trichoplusia ni (cabbage looper) after 3 to 5 hr by leaf disk choice bioassay; type: functional, organism-based
# Procedure, shortened: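 Choice test: freshly molted third instar larvae, starved 4–5 h, offered two leaf disks, one painted on each side with 10 µL test solution and one with carrier solvent only. Twenty-five larvae per treatment. Ended when ~50% of the control disk was eaten (normally 3–5 h). Consumed areas measured. DC50 derived by linear regression of at least four concentrations (3.12–25 µg/cm²).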
Compound,mortality [1] [%],Activity [2] [%],Activity [3] [%],DC50 [4] [microg/cm2]
CCCOc1ccc(OCCC(C)C)cc1 [1-isopentyloxy-4-propoxybenzene],18.8,22.9,100,5.8
"CCOc1ccccc1OCC [1,2-DIETHOXYBENZENE]",–,–,-2.1,–
"COc1cccc(OC)c1 [1,3-DIMETHOXYBENZENE]",–,–,20.4,–
C=CCOc1ccc(OC)cc1 [1-allyloxy-4-methoxybenzene],10,5.4,82.4,27.9
CCCCCOc1cccc(OCCC(C)C)c1 [1-isopentyloxy-3-pentoxybenzene],20.8,35.7,82.6,19.8
CCCOc1ccc(OC)cc1 [1-methoxy-4-propoxybenzene],23.3,6,53.4,34.6
CCCCCOc1ccccc1OCC [1-ethoxy-2-pentoxybenzene],6.7,28.7,71,24.1
CCCCCOc1cccc(OC)c1 [1-methoxy-3-pentoxybenzene],16.7,70.2,54.8,61.5
COc1cccc(OCCC(C)C)c1 [1-isopentyloxy-3-methoxybenzene],20.8,35.7,82.6,19.8
CCOc1ccccc1O [1-hydroxy-2-ethoxybenzene],–,–,-5.3,–
CC(C)CCOCC[C@@H]1CC=C[C@@H]1OCCC(C)C (racemic),44.8,47,58.6,34.4
CCCCOc1ccc(OCC)cc1 [1-butyloxy-4-ethoxybenzene],58.1,50.1,83.4,14.5
"CCOc1cccc(OCC)c1 [1,3-DIETHOXYBENZENE]",36.7,3.4,89.4,28.7
"COc1ccc(OC)cc1 [1,4-DIMETHOXYBENZENE]",–,–,9.9,–
CCCCCOc1ccccc1OCCC(C)C [1-isopentoxy-2-pentoxybenzene],10,29.4,66.9,32.5
CCCOc1cccc(OC)c1 [1-methoxy-3-propoxybenzene],16.7,70.2,54.8,61.5
C=CCOc1ccccc1OCCCCC [1-allyloxy-2-pentoxybenzene],23.3,66.7,67.8,30
C=CCOc1ccccc1OCCCC [1-allyloxy-2-butoxybenzene],23.3,66.7,67.8,30
OCC[C@@H]1CC=C[C@@H]1O (racemic),–,–,36.6,–
CCOc1ccccc1OCCC(C)C [1-isopentoxy-2-ethoxybenzene],10,29.4,66.9,32.5
"C=CCOc1ccc(OCC=C)cc1 [1,4-DIALLYLOXYBENZENE]",16,14.1,96.9,23.9

Compound,mortality [1] [%],Activity [2] [%],Activity [3] [%],DC50 [4] [microg/cm2]
C=CCOc1ccccc1OCC [1-allyloxy-2-ethoxybenzene],23.3,66.7,67.8,30
CCCCCOc1ccc(OC)cc1 [1-methoxy-4-pentoxybenzene],23.3,6,80.2,34.6
CC(C)CCOc1ccc(O)cc1 [1-hydroxy-4-isopentoxybenzene],–,–,29.5,–
CCOc1ccccc1OC [1-methoxy-2-ethoxybenzene],–,–,23.5,–
CCCOc1cccc(O)c1 [1-hydroxy-3-propoxybenzene],–,–,4,–
CCCCOc1ccccc1O [1-hydroxy-2-butoxybenzene],–,–,12,–
"CC(C)CCOc1cccc(OCCC(C)C)c1 [1,3-DIISOPENTOXYBENZENE]",–,–,-12.2,–
"C=CCOc1ccccc1OCC=C [1,2-DIALLYLOXYBENZENE]",20,15,70.4,22.4
CCOc1ccc(O)cc1 [1-hydroxy-4-ethoxybenzene],–,–,29.8,–
CCCCOc1cccc(OCC)c1 [1-butyloxy-3-ethoxybenzene],30,25.9,84.1,14.4
C=CCOc1ccc(OCCC)cc1 [1-allyloxy-4-propoxybenzene],10,5.4,82.4,27.9
COc1ccc(O)cc1 [MEQUINOL],–,–,-26.5,–
CCCCCCCCCO[C@H]1C=CC[C@H]1CCO (racemic),–,–,45.2,–
CCCCOc1ccccc1OCCC [1-propoxy-2-butoxybenzene],13.8,31.7,100,19.4
CCCOc1cccc(OCC)c1 [1-ethoxy-3-propoxybenzene],20,14.3,69.8,26.5
"CCCOc1cccc(OCCC)c1 [1,3-DIPROPOXYBENZENE]",76.7,33,96.9,26.8
CCCOc1cccc(OCCC(C)C)c1 [3-PROPOXY-1-ISOPENTOXYBENZENE],20.8,35.7,82.6,19.8
C=CCOc1ccc(OCCCC)cc1 [1-allyloxy-4-butoxybenzene],10,16.8,84,22.6
CCCOc1ccccc1OCCC(C)C,10,29.4,66.9,32.5
"COc1ccccc1OC [1,2-DIMETHOXYBENZENE]",–,–,26,–
COc1ccccc1OCCC(C)C [1-isopentoxy-2-methoxybenzene],10,29.4,66.9,32.5

Compound,mortality [1] [%],Activity [2] [%],Activity [3] [%],DC50 [4] [microg/cm2]
CCCOc1ccccc1O [1-hydroxy-2-propoxybenzene],–,–,-12,–
C=CCOc1ccc(OCCC(C)C)cc1 [1-allyloxy-4-isopentoxybenzene],7,18.8,75.1,15.7
CCCCOCC[C@@H]1CC=C[C@@H]1OCCCC (racemic),30,29.5,76,29.2
CCCCCOc1cccc(OCCC)c1 [1-propoxy-3-pentoxybenzene],50,2.7,98,21.5
CCCCCCCCCO[C@H]1C=CC[C@H]1CCOCCC(C)C (racemic),–,–,22,–
CCCCCOc1ccc(OCCC)cc1 [1-propoxy-4-pentoxybenzene],53.1,9.6,53.4,39.7
COc1cccc(O)c1 [1-hydroxy-3-methoxybenzene],–,–,44.7,–
CCCCO[C@H]1C=CC[C@H]1CCO (racemic),–,–,41.6,–
CCOc1cccc(O)c1 [1-hydroxy-3-ethoxybenzene],–,–,-18.7,–
CCCCCOc1ccccc1OC [1-methoxy-2-pentoxybenzene],–,–,23.5,–
CCCOc1ccccc1OC [1-methoxy-2-propoxybenzene],–,–,23.5,–
"CC(C)CCOc1ccc(OCCC(C)C)cc1 [1,4-DIISOPENTOXYBENZENE]",–,–,44,–
CCCCOc1ccccc1OC [1-methoxy-2-butoxybenzene],–,–,23.5,–
CCOCC[C@@H]1CC=C[C@@H]1OCC (racemic),–,–,-17.8,–
COc1ccccc1O [GUAIACOL],–,–,-7.5,–
C=CCOc1ccccc1O [1-hydroxy-2-allyloxybenzene],–,–,31.1,–
COCC[C@@H]1CC=C[C@@H]1OC (racemic),–,–,-17.6,–
CC(C)CCOc1cccc(O)c1 [1-hydroxy-3-isopentoxybenzene],–,–,-5.8,–
CCCOc1ccc(O)cc1 [1-hydroxy-4-propoxybenzene],–,–,-28,–
"CCCOc1ccccc1OCCC [1,2-DIPROPOXYBENZENE]",–,–,26.2,–
